Drawing on ChEMBL document CHEMBL1123026, “Preparation and antiarthritic and analgesic activity of 4,5-diaryl-2-(substituted thio)-1H-imidazoles and their sulfoxides and sulfones” (1985), this text covers ED50 and Decrease for 22 compounds.

The structures appear in SMILES notation.

Assay type in all cases: functional
Experiment [1] relates to Mus musculus. Nature of the experiment: Effective dose by mouse phenyl-p-benzoquinone writhing (PQW)assay after peroral administration; activity value ranges from (16.2-99). The conditions noted are these: po. The procedure, abridged: (§1)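 Fasted (17-21 h) female white mice, 5-20 per double-blind test, dosed orally with compound suspended in 1% methylcellulose. 0.20 mL aqueous 0.01% phenyl-p-benzoquinone given i.p. 6 min before a 10-min observation for stretching/writhing. ED50 (dose protecting 50% of mice) calculated by the moving-average method.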

The test system of experiment [2] is Rattus norvegicus. The experiment in a line: Effective dose determined against rat adjuvant arthritis after peroral administration. The settings on record: po. The gist of the method: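 Male Lewis rats (130-150 g) given 0.1 mL Mycobacterium butyricum adjuvant (5 mg/mL in mineral oil) s.c. into the right hind paw; arthritis developed for 2 weeks. Groups of 10 matched for severity were dosed orally by gavage in PVA-acacia vehicle (10 mL/kg) for 7 days. Uninjected left paw volume was measured the day after the last dose. Percent decrease was calculated vs arthritic and nonarthritic controls. ED50 was read from a visually fitted semilog dose-response line.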

Experiment [3] has as its system Mus musculus. Nature of the experiment: Effective dose by mouse phenyl-p-benzoquinone writhing (PQW)assay after peroral administration; 20.6-296.0. The conditions noted are these: po.
The subject of experiment [4] is Mus musculus. Nature of the experiment: Effective dose by mouse phenyl-p-benzoquinone writhing (PQW)assay after peroral administration; activity value ranges from (5.9 - 17.1). The settings on record: po. The procedure, abridged: as §1
Experiment [5] concerns Mus musculus. Nature of the experiment: Effective dose by mouse phenyl-p-benzoquinone writhing (PQW)assay after peroral administration; activity value ranges from (7.5-51.9). The conditions noted are these: po. The gist of the method: as §1
Experiment [6] relates to Mus musculus. The experiment in a line: Effective dose by mouse phenyl-p-benzoquinone writhing (PQW)assay after peroral administration; 30.9-197.0. The conditions noted are these: po.
The subject of experiment [7] is Mus musculus. The experiment in a line: Effective dose determined by mouse phenyl-p-benzoquinone writhing (PQW) assay after peroral administration. The settings on record: po. The procedure, abridged:
as §1

Experiment [8] deals with Rattus norvegicus. Nature of the experiment: Decrease in paw volume was evaluated at dose 150 mg/kg. The procedure, abridged:
(§2)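 Male Lewis rats (130-150 g) got 0.1 mL adjuvant (heat-killed Mycobacterium butyricum, 5 mg/mL in mineral oil) subplantar in the right hind paw and were left 2 weeks. Groups of 10 matched for severity were dosed orally by gavage (PVA-acacia vehicle, 10 mL/kg) for 7 days. Uninjected left hind paw volume was read the next day. % decrease = (arthritic control − treated)/(arthritic − nonarthritic control) × 100; Student's t-test.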

Experiment [9] relates to Mus musculus. The experiment in a line: Effective dose by mouse phenyl-p-benzoquinone writhing (PQW)assay after peroral administration; activity value ranges from (1.2-4.5). The settings on record: po.
Experiment [10] has as its system Mus musculus. Nature of the experiment: Effective dose by mouse phenyl-p-benzoquinone writhing (PQW)assay after peroral administration; 6.8-17.7. The settings on record: po.
In experiment [11] the test system is Mus musculus. Nature of the experiment: Effective dose by mouse phenyl-p-benzoquinone writhing (PQW)assay after peroral administration; activity value ranges from (9.2 - 43.6). The settings on record: po. The procedure, abridged:
as §1

Experiment [12] deals with Mus musculus. The experiment in a line: Effective dose by mouse phenyl-p-benzoquinone writhing (PQW)assay after peroral administration; activity value ranges from (2.7-11.8). The conditions noted are these: po. The gist of the method:
as §1

Experiment [13] concerns Mus musculus. The experiment in a line: Effective dose by mouse phenyl-p-benzoquinone writhing (PQW)assay after peroral administration; activity value ranges from (2.6-10.7). The settings on record: po. The procedure, abridged:
as §1

The test system of experiment [14] is Mus musculus. Nature of the experiment: Effective dose by mouse phenyl-p-benzoquinone writhing (PQW)assay after peroral administration; activity value ranges from (4.8 - 25.4). The settings on record: po. The procedure, abridged: as §1
Experiment [15] has as its system Mus musculus. The experiment in a line: Effective dose by mouse phenyl-p-benzoquinone writhing (PQW)assay after peroral administration; activity value ranges from (0.9-4.5). The conditions noted are these: po.
Experiment [16] has as its system Mus musculus. The experiment in a line: Effective dose by mouse phenyl-p-benzoquinone writhing (PQW)assay after peroral administration; activity value ranges from (8.4-80.4). The conditions noted are these: po. The procedure, abridged: as §1
Experiment [17] concerns Rattus norvegicus. Nature of the experiment: Decrease in paw volume by the effect of compound at a dose of 25 mg/kg. The procedure, abridged:
as §2

The test system of experiment [18] is Mus musculus. Nature of the experiment: Effective dose by mouse phenyl-p-benzoquinone writhing (PQW)assay after peroral administration; 4.5-25.9. The conditions noted are these: po.
Experiment [19] relates to Mus musculus. Nature of the experiment: Effective dose by mouse phenyl-p-benzoquinone writhing (PQW)assay after peroral administration; activity value ranges from (15.9-183). The conditions noted are these: po. The procedure, abridged:
as §1

In experiment [20] the test system is Mus musculus. Nature of the experiment: Effective dose by mouse phenyl-p-benzoquinone writhing (PQW)assay after peroral administration; activity value ranges from (0.66-2.55). The conditions noted are these: po.
Experiment [21] deals with Mus musculus. The experiment in a line: Effective dose by mouse phenyl-p-benzoquinone writhing (PQW)assay after peroral administration; activity value ranges from (57.4 - 203.2). The settings on record: po. The procedure, abridged: as §1
Experiment [22] relates to Mus musculus. Nature of the experiment: Effective dose by mouse phenyl-p-benzoquinone writhing (PQW)assay after peroral administration; 27.2-42.9. The settings on record: po.
In experiment [23] the test system is Mus musculus. Nature of the experiment: Effective dose by mouse phenyl-p-benzoquinone writhing (PQW)assay after peroral administration; 0.23-0.53. The conditions noted are these: po.
The test system of experiment [24] is Mus musculus. Nature of the experiment: Effective dose by mouse phenyl-p-benzoquinone writhing (PQW)assay after peroral administration; activity value ranges from (49.8-84.8). The conditions noted are these: po. The gist of the method:
as §1

The test system of experiment [25] is Mus musculus. Nature of the experiment: Effective dose by mouse phenyl-p-benzoquinone writhing (PQW)assay after peroral administration; activity value ranges from (0.37-1.22). The conditions noted are these: po.

On to `CCC[S+]([O-])c1nc(-c2ccc(OC)cc2)c(-c2ccc(OC)cc2)[nH]1` (centres undefined), for which the ED50 with Mus musculus [1] is 40 mg/kg; in the experiment with Rattus norvegicus [2] it was 15 mg/kg. `FC(F)Sc1nc(-c2ccc(Cl)cc2)c(-c2ccc(Cl)cc2)[nH]1`: it took a dose of 78 mg/kg to reach the 50% effect level in the experiment with Mus musculus [3] (ED50). For `O=S(=O)(CC(F)(F)F)c1nc(-c2ccc(Cl)cc2)c(-c2ccc(Cl)cc2)[nH]1`, the ED50 in the experiment with Mus musculus [4] and with Rattus norvegicus [2] was 10 mg/kg throughout.

Turning to `O=S(=O)(c1nc(-c2cccc(Cl)c2)c(-c2ccccc2)[nH]1)C(F)(F)C(F)F`, the median effective dose (ED50) in the experiment with Mus musculus [5] amounted to 19.8 mg/kg; in the experiment with Rattus norvegicus [2], 0.04 mg/kg.

`COc1ccc(-c2[nH]c(SC(F)(F)F)nc2-c2ccc(F)cc2)cc1`: in the experiment with Mus musculus [6], the 50% effect level (ED50) was put at a dose of 78 mg/kg. For the compound `FC(F)(F)CSc1nc(-c2ccccc2)c(-c2ccccc2)[nH]1`, the ED50 in the experiment with Mus musculus [7] is > 130 mg/kg. The same compound yielded a Decrease in the experiment with Rattus norvegicus [8] of 54%. In the experiment on Mus musculus [9], `O=S(=O)(c1nc(-c2ccc(Cl)cc2)c(-c2ccc(Cl)cc2)[nH]1)C(F)F` returned an ED50 of 2.3 mg/kg. In the case of `CCSc1nc(-c2ccc(OC)cc2)c(-c2ccc(OC)cc2)[nH]1`, the values for the ED50 with Mus musculus [10] and in the experiment on Rattus norvegicus [2] were 11 mg/kg and 5 mg/kg, respectively. The compound `O=S(=O)(CC(F)(F)F)c1nc(-c2ccc(F)cc2)c(-c2ccc(F)cc2)[nH]1` registered an ED50 in the experiment on Mus musculus [11] of 20 mg/kg. With `O=S(=O)(c1nc(-c2ccccc2)c(-c2ccccc2)[nH]1)C(F)(F)CF`, the 50% effective dose (ED50) in the experiment with Mus musculus [12] turned out to be 5.6 mg/kg; in the experiment with Rattus norvegicus [2], 0.14 mg/kg.

Turning to `[O-][S+](CC(F)(F)F)c1nc(-c2ccc(Cl)cc2)c(-c2ccc(Cl)cc2)[nH]1` (centres undefined), the median effective dose (ED50) with Rattus norvegicus [2] is 2.3 mg/kg; in the experiment with Mus musculus [13] it was 5.3 mg/kg.

For `Cc1ccc(-c2nc(S(=O)(=O)C(F)(F)C(F)F)[nH]c2-c2ccc(C)cc2)cc1`, in the experiment on Mus musculus [14], it took a dose of 11 mg/kg to reach the 50% effect level (ED50). In the case of `O=S(=O)(c1nc(-c2cccc(F)c2)c(-c2ccccc2)[nH]1)C(F)(F)C(F)F`, the ED50 in the experiment on Mus musculus [15] stood at 2 mg/kg. As for `COc1ccc(-c2[nH]c(S(C)(=O)=O)nc2-c2ccccc2)cc1`, the ED50 in the experiment with Mus musculus [16] was 26 mg/kg. For the same compound, the Decrease with Rattus norvegicus [17] is listed as 33%. For `COc1ccc(-c2nc(S(=O)(=O)C(F)(F)C(Br)Br)[nH]c2-c2ccc(OC)cc2)cc1`, the ED50 was 10.8 mg/kg in the experiment with Mus musculus [18] and > 9 mg/kg in the experiment on Rattus norvegicus [2]. As for `[O-][S+](CC(F)(F)F)c1nc(-c2ccccc2)c(-c2ccccc2)[nH]1` (centres undefined), the median effective dose (ED50) is 54 mg/kg with Mus musculus [19] and 75 mg/kg in the experiment with Rattus norvegicus [2]. With `[O-][S+](c1nc(-c2ccc(Cl)cc2)c(-c2ccc(Cl)cc2)[nH]1)C(F)F` (centres undefined), the ED50 with Mus musculus [20] turned out to be 1.3 mg/kg. Turning to `CS(=O)(=O)c1nc(-c2ccccc2Cl)c(-c2ccccc2Cl)[nH]1`, the ED50 in the experiment on Mus musculus [21] was 108 mg/kg; in the experiment on Rattus norvegicus [2] it was > 50 mg/kg.

Consider `O=S(=O)(c1nc(-c2ccccc2)c(-c2ccccc2)[nH]1)C(F)(F)C(Cl)Cl`, for which the figures for the ED50 with Mus musculus [22] and in the experiment with Rattus norvegicus [2] were 34.2 mg/kg and 1.7 mg/kg, respectively. In turn, `COc1ccc2c(c1)c(CC(=O)O)c(C)n2C(=O)c1ccc(Cl)cc1` [INDOMETHACIN] showed an ED50 with Mus musculus [23] of 0.35 mg/kg.

For the compound `CCCCC1C(=O)N(c2ccccc2)N(c2ccccc2)C1=O` [PHENYLBUTAZONE], the ED50 in the experiment with Mus musculus [24] was determined as 65 mg/kg. As to `O=S(=O)(c1nc(-c2ccc(F)cc2)c(-c2ccc(F)cc2)[nH]1)C(F)(F)C(F)F` [TIFLAMIZOLE], the ED50 in the experiment with Mus musculus [25] worked out at 0.67 mg/kg.
